A short description of assay [1]: OD615 S. cerevisiae growth inhibition, permissive medium, pilot counter-assay, permissive growth control for S. cerevisiae lifespan shortening project (AID 705;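 active means growth inhibition above 25% in both replicates, a cutoff set 3 SD above the mean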). To be noted: OD615, 24 h, at 10 µM, stronger effect = higher value. The essentials: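 System – S. cerevisiae with engineered DeaD lifespan system · Buffer or medium – SC raffinose/galactose permissive medium · Schedule – cells pre-grown 4 h, then 24 h compound exposure, 30 °C humidified · Technique – culture turbidity as optical density at 615 nm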

The nature of assay [2]: Restrictive medium S. cerevisiae growth inhibition, OD615, pilot screen of yeast lifespan reduction project, restrictive growth control (AID 706;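 active means growth inhibition above a set limit, 3 SD over mean compound inhibition, in both replicates, cut at about 43% in these data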;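 further: modified DeaD lifespan yeast strain shifted to restrictive glucose medium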). To be noted: OD615, 48 h, at 10 µM, stronger effect = higher value. The essentials:
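Material: engineered S. cerevisiae DeaD strain / Medium: glucose-based CSMM-D restrictive medium / Compound: single dose of 10 µM compound final, 0.25% DMSO / Timing: 4 h pre-incubation, 48 h exposure at 30 °C / Technique: OD615 absorbance reading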

Assay [3] can be described thus: viability gain of MRP-1-high H69AR cells under doxorubicin, pilot screen, MRP-1 activator project, CellTiter-Glo, duplicate (AID 807;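 active means viability increase at or above a cutoff of the median across tested compounds plus 3 SD, cut at about 8.5% in these data, passing the limit was not always enough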;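 further: compound pretreatment 18-22 h then 72 h combined with doxorubicin; 0% = doxorubicin alone and 100% = vehicle without doxorubicin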). To be noted: H69AR viability with doxorubicin, CellTiter-Glo luminescence; at 10 µM; stronger effect = higher value.
A short description of assay [4]: growth suppression of beta-catenin knockout HCT116, pilot screen, human colon tumor cells (AID 823;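 active means cell viability at or below a set limit in both duplicate runs, the limit being the all-compound median minus 4 SD, cut at about 23% in these data, passing the limit was not always enough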;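 further: 0% = wells killed by 20 µM Hyamine and 100% = untreated DMSO cell wells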). To be noted: CellTiter-Glo, 60 h, at 10 µM, stronger effect = lower value. Background: Cellular ATP, detected with luciferase, serves as a proxy for viable cell number.
The nature of assay [5]: growth suppression of PTEN-deleted HCT116, pilot screen, cell-based, HCT116 clonal line, CellTiter-Glo (AID 824).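 Further: 0% = 20 µM Hyamine control and 100% = vehicle cell control.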 To be noted: 60 h, at 10 µM, stronger effect = lower value.
A short description of assay [6]: inhibitors of the yeast RAM network, pilot screen, dse1pr::URA3 reporter, 5-FOA selection (AID 869;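 active means inhibition over a set limit, the all-compound mean plus 3 SD, in both replicate runs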;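 further: 0% = DMSO wells with no growth and 100% = 10 µM 1-NA-PP1 with full growth; RAM network block rescues cells from 5-FOA so hits raise OD615 growth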). As to conditions: S. cerevisiae dse1pr::URA3 5-FOA growth, OD615, 2 d; at 10 µM; stronger effect = higher value; strain carries analog-sensitive mutant Cbk1 kinase.
Assay [7] is described as follows: RAM signaling pathway blockade in yeast – S. cerevisiae, Pdr1DBD-CYC8 efflux-inhibited sensitized strain, primary screen (AID 1298;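 active means RAM network inhibition above 8.4% in each of two replicates, 3 SD over the compound average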;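 further: 0% = DMSO untreated cells without growth and 100% = 10 µM 1-NA-PP1 full growth; higher means more yeast growth rescued from 5-FOA killing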). To be noted: S. cerevisiae cbk1-as DSE1-URA3 strain, 5-FOA growth OD615, 2 d; at 50 µM; stronger effect = higher value.

Values without a mark were called inactive. Inconclusive results are not listed. Calls of active or inactive are those of the source.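 How the source made its calls, unless noted: active means viability at or below 27.92% in each of two runs, the all-compound median minus 4 SD; inconclusive means no clear call, values can overlap the other calls; inactive means the rest.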

With `CCCCNC(=O)CCCn1c(=O)[nH]c2ccc(Br)cc2c1=O`, the growth inhibition is -13% in assay [1] and -18% in assay [2]. In addition, the viability increase in assay [3] was -0.78%. Besides, the viability (as a rule, a read-out of living cells in per cent, often relative to untreated cells) in assay [4] was 97.9%; in assay [5], 92.7%. Moreover, the inhibition – broadly, the relative decrease from the control value, in per cent – in assay [6] is 0.635%. In assay [7], the RAM network inhibition was 1.08%.

As to `CC1CN(Cc2nc3c(c(=O)n(C)c(=O)n3C)n2Cc2cccc(Cl)c2)CC(C)O1` (centres undefined), the growth inhibition in assay [1] was -4.24%; in assay [2] it was -9%. The viability increase in assay [3] is -2.03%. Moreover, the viability in assay [4] was 100%; in assay [5], 90.8%. The inhibition in assay [6] was 0.74%. In addition, in assay [7], the RAM network inhibition was 2.81%.

As for `O=C(CSc1nc2c(cnn2-c2ccc(F)cc2)c(=O)[nH]1)N1CCCCC1`, the growth inhibition in assay [1] was -8.1%; in assay [2], 7.12%. The viability increase in assay [3] was -3.71%. For the same compound, the viability was 91.7% in assay [4] and 84.7% in assay [5]. The inhibition in assay [6] is 2.99%. Besides, in assay [7], the RAM network inhibition was 1.77%.

With `CCC(C)NC(=O)C(NS(=O)(=O)c1ccc2c(c1)c(=O)n(C)c(=O)n2C)c1ccccc1` (centres undefined), the growth inhibition in assay [1] is -5.69%; in assay [2] it was -11.3%. The viability increase in assay [3] was -1.17%. Moreover, the viability in assay [4] was 101%; in assay [5], 96.6%. Further, the inhibition in assay [6] was 1.19%. Further, the RAM network inhibition in assay [7] is 4.7%.

Turning to `Cc1c(NS(=O)(=O)c2ccccc2)cc(Cl)c(O)c1C`, the growth inhibition in assay [1] is -9.11%; in assay [2], -4.86%. The viability increase in assay [3] is -5.19%. Further, the figures for the viability in assay [4] and in assay [5] were 90.9% and 93.5%, respectively. The inhibition in assay [6] is 0.695%. Moreover, the RAM network inhibition in assay [7] is 6.75%.

On to `Oc1c(C(c2cccs2)N2CCN(c3ccc(F)cc3)CC2)sc2ncnn12` (centres undefined), for which the growth inhibition in assay [1] was 0.78%; in assay [2], -6.24%. The viability increase in assay [3] was 13.4% (active). The results for the viability in assay [4] and in assay [5] were 105% and 90.9%, respectively. For the same compound, the inhibition in assay [6] is 0.495%. Besides, in assay [7], the RAM network inhibition was 8.63%.

`Cn1c(=O)c2cc(NCc3ccccc3)nnc2n(C)c1=O`: the growth inhibition in assay [1] is -12.8%; in assay [2], -9.73%. Besides, the viability increase in assay [3] is -2.1%. In addition, the results for the viability in assay [4] and in assay [5] were 67.5% and 58.8%, respectively. Moreover, the inhibition in assay [6] was 0.38%. Besides, the RAM network inhibition in assay [7] is -0.94%.

For `COc1ccccc1NC(=O)CSc1nnc(-c2ccco2)n1Cc1ccco1`, the growth inhibition in assay [1] is 1.41%; in assay [2] it was 1.92%. For the same compound, the viability increase in assay [3] is -3.34%. In addition, the viability was 92.8% in assay [4] and 90.5% in assay [5]. Moreover, in assay [6], the inhibition is 1.39%. In assay [7], the RAM network inhibition was 1%.

For `COc1ccc(N(CC(=O)NC2CCCCCCC2)S(=O)(=O)c2c(C)nn(C)c2C)cc1`, the results for the growth inhibition in assay [1] and in assay [2] were -20.7% and -13.6%, respectively. The viability increase in assay [3] is -2.87%. For the same compound, the results for the viability in assay [4] and in assay [5] were 89.2% and 87.5%, respectively. In addition, in assay [6], the inhibition was 1.31%. In addition, the RAM network inhibition in assay [7] is 0.05%.

On to `Cc1c(C)n(C(=O)CSc2nncn2C)c2ccccc12`, for which the growth inhibition was 3.06% in assay [1] and 12.8% in assay [2]. In assay [3], the viability increase is -2.73%. Further, the results for the viability in assay [4] and in assay [5] were 93.2% and 98.1%, respectively. In addition, the inhibition in assay [6] was 0.94%. The RAM network inhibition in assay [7] is 3%.

Consider `CC(C)C(NS(=O)(=O)c1ccc2c(c1)oc(=O)n2C)C(=O)N1CCN(Cc2ccccc2)CC1` (centres undefined), for which the growth inhibition in assay [1] is -5.8%; in assay [2], -20.3%. For the same compound, the viability increase in assay [3] was -3.99%. Moreover, the viability in assay [4] was 88.9%; in assay [5], 92%. For the same compound, in assay [6], the inhibition was 2.62%. Besides, the RAM network inhibition in assay [7] is -2.73%.

With `Nc1nc(SCC(=O)N2CCCc3ccccc32)n(-c2ccccc2)n1`, the growth inhibition in assay [1] is -4.37%; in assay [2], 0.05%. Further, the viability increase in assay [3] is -4.68%. In addition, the viability is 108% in assay [4] and 99.3% in assay [5]. For the same compound, in assay [6], the inhibition is 2.67%. Also, the RAM network inhibition in assay [7] was 6.67%.

On to `O=P(O)(CCc1ccccn1)CN1CCOCC1`, for which the figures for the growth inhibition in assay [1] and in assay [2] were -17.5% and -15.6%, respectively. Moreover, in assay [3], the viability increase is 1.31%. In addition, the viability in assay [4] was 92.6%; in assay [5], 92.5%. Besides, the inhibition in assay [6] was 2.73%. In addition, the RAM network inhibition in assay [7] was 1.09%.

In the case of `COC(=O)C(C)Sc1nnc(Cc2cc(=O)[nH]c(=O)[nH]2)n1-c1cc(C)ccc1C` (centres undefined), the growth inhibition in assay [1] was -5.62%; in assay [2], 0.885%. Besides, in assay [3], the viability increase was -1.25%. Besides, the viability in assay [4] was 96%; in assay [5], 90.3%. Further, the inhibition in assay [6] is 1.77%. Further, the RAM network inhibition in assay [7] was 0.62%.

As for `O=C1CC(c2ccc(S(=O)(=O)NCc3ccccc3)cc2)CN1` (centres undefined), the growth inhibition in assay [1] was -7.82%; in assay [2], -21%. Further, the viability increase in assay [3] is -2.13%. Besides, the viability was 101% in assay [4] and 87.9% in assay [5]. Also, the inhibition in assay [6] is 1.56%. The RAM network inhibition in assay [7] is 1.23%.

For the compound `CCSc1nnc(Cc2cc(=O)[nH]c(=O)[nH]2)n1-c1ccc(F)cc1`, the growth inhibition in assay [1] was -5.83%; in assay [2], -10.5%. Moreover, in assay [3], the viability increase was 0.38%. In addition, the values for the viability in assay [4] and in assay [5] were 104% and 100%, respectively. Moreover, the inhibition in assay [6] was 0.9%. In assay [7], the RAM network inhibition was 1.04%.

In the case of `COc1ccc(OC)c(-c2nc(C(N)=O)c3[nH]c(=O)n(-c4ccc(F)cc4)c3n2)c1`, the growth inhibition in assay [1] was -0.485%; in assay [2], -10.4%. Besides, the viability increase in assay [3] was -2.73%. The viability in assay [4] was 95.4%; in assay [5], 103%. Moreover, the inhibition in assay [6] is 2.46%. The RAM network inhibition in assay [7] is 0.16%.

The record behind these values is PubChem BioAssay.
